ERAP1 HTS inh = blocks human ERAP1 aminopeptidase activity; 0.15% of 340,000 active; AID 652197; recombinant ERAP1, Leu-AMC fluorescence, 60 min; inhibition, % at 10.7 µM; Q9NZ08;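 active = mean replicate inhibition of at least 30%, or all replicates individually reaching that 30% level; inactive = mean below 30% and not every replicate reaching it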;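 note: 0% = neutral control wells and 100% = L-leucinethiol positive control wells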
DENV2 CPE = inhibitors of DENV2 cytopathic effect; 1.7% of 350,000 active; CPE inhibition, % at 9.99 µM; DENV2-infected cells, cytopathic effect rescue, plate reader; in the data active = CPE inhibition above about 20%, passing the limit was not always enough; inconclusive = no clear call, values can overlap the other calls; tested in BHK-21 cells;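 note: 0% = median of neutral control wells and 100% = median of positive control wells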
CAL PDZ FP-1 = inhibitors of human CAL PDZ peptide binding. Q9HD26. purified CAL PDZ, TMR-peptide fluorescence polarization, 1 h. inhibition, % at 24.9 µM. 0.92% of 300,000 active. AID 602252;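 active = mean inhibition of at least 30% with at least half of replicates also reaching 30%; inconclusive = no clear call, values can overlap the other calls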;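 note: 0% = DMSO neutral control and 100% = excess unlabeled competitor peptide PRC23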
CAL PDZ FP-2 = human CAL PDZ-peptide interaction inhibition; 0.02% of 330,000 active; purified CAL PDZ, TMR-peptide fluorescence polarization, 1 h; inhibition, % at 20 µM; Q9HD26; AID 504414;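 active = highest replicate inhibition of at least 40%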;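 note: plate controls were DMSO neutral control wells for no effect and unlabeled competitor peptide control wells for full effect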
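Material: tagged CAL PDZ protein CerCALP, purified; buffer or medium: sodium phosphate/NaCl buffer pH 7.4 with TCEP, IgG, Thesit; also added: fluorescent TMR peptide probe; schedule: 1 h incubation at room temperature before polarization reading; technique: fluorescence polarization from S- and P-plane intensities, G-factor corrected; control set: unlabelled peptide and DMSO controls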
S100A4 inh HTS = blocks human S100A4 binding to myosin IIA peptide; P26447; S100A4/TAMRA-MyoIIA peptide fluorescence polarization; inhibition, % at 10.7 µM; 0.14% of 360,000 active; AID 652163;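 active = mean inhibition of at least 70% across replicates, with every replicate also reaching that level; inconclusive = mean inhibition reaches 70% but some replicates fall short; inactive = mean inhibition below 70%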
Target sequence (P26447 whole entry, looked up): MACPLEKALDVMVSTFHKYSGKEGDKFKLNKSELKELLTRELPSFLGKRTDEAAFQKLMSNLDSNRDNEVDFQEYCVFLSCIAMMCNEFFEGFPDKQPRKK
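Material: S100A4 monomer (human). Medium: Calcium-containing HEPES buffer, pH 7.2. Probe or stimulus: labelled myosin peptide probe, 5 nM. Compound dosing: one concentration per compound. Timing: polarization read 5 min after assay mix addition, stable 5–60 min. Benchmarks: DMSO as neutral control, TFP as positive control.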
SIRT5 inh = inhibitors of human sirtuin-5 desuccinylase. Q9NXA8. Purified SirT5, succinyl-peptide AMC, trypsin-coupled fluorescence. inhibition, % at 15 µM. 1.1% of 330,000 active. AID 652115; in the data active = inhibition above about 15%; inconclusive = no clear call, values can overlap the other calls
Target sequence (Q9NXA8 whole entry, looked up): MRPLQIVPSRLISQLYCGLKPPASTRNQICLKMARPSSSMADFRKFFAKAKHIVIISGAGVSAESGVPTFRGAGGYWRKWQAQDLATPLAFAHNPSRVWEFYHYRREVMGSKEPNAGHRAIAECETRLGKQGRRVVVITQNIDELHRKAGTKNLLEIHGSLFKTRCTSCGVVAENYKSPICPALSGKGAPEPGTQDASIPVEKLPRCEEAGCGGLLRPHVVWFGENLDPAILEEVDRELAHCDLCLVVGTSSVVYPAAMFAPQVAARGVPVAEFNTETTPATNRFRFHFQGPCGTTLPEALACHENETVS
Active calls of the source: *; ? = inconclusive; · = no result given; + = active, no number. Rows were chosen to be rich in hits. Some 2.9% of all compounds tested hit in one or more screens of this group.

SMILES	ERAP1 HTS inh	DENV2 CPE	CAL PDZ FP-1	CAL PDZ FP-2	S100A4 inh HTS	SIRT5 inh
Cc1ccc(NC(=O)C2CCCN(S(=O)(=O)c3cccnc3)C2)cc1C (stereo unspecified)	0	4	-2	-1	-6	18*
Cc1cc(C)c2c(c1)/C(=N/NC(=O)c1ccc(O)cc1)CCC2	0	-4	69*	0	-6	1
COCCCn1c(C(=O)N2CCOCC2)cc2c(=O)n3ccccc3nc21	54*	8	-6	-2	-1	-44
COc1cccc(NC(=O)N(C)C[C@@H]2Oc3ncc(C#Cc4ccc(F)cc4)cc3C(=O)N([C@@H](C)CO)C[C@H]2C)c1	0	-9	·	·	35	5
CCN(CC(=O)Nc1cccc(OC)c1)CC(=O)Nc1ccc(C)cc1Cl	-2	-3	66*	·	-16	-3
C[C@@H]1CCCCO[C@H](CN(C)Cc2ccc(Cl)c(Cl)c2)[C@@H](C)CN([C@@H](C)CO)C(=O)c2cc(NS(=O)(=O)c3ccccc3)ccc2O1	-3	24*	·	·	0	13
O=C(c1ccccc1)N1CC2(C1)[C@@H](c1ccccc1)[C@H](CO)N2C(=O)CC1CC1	1	-16	·	·	-2	-1
CC1(C)CC(=O)N(c2ccc(Cl)cc2Cl)C(=O)C1	2	?	61*	1	2	0
COc1ccc(S(=O)(=O)Nc2ccc3c(c2)OC[C@H](C)NC[C@H](C)[C@@H](OC)CN(C)C3=O)cc1	4	16	·	·	3	-3
Cc1nc2ccccn2c1-c1ccnc(=S)[nH]1	3	-4	+	-1	6	-2
COc1ccc(-c2cn(CC[C@@H]3CC[C@H](NC(=O)Nc4ccc(F)cc4)[C@H](CO)O3)nn2)cc1	3	95*	·	·	1	3
COc1ccc(NC(=O)N(C)C[C@H]2Oc3c(NC(=O)c4nc5ccccc5s4)cccc3C(=O)N([C@@H](C)CO)C[C@@H]2C)cc1	0	15	·	·	6	-3
COc1cccc(NC(=O)N[C@@H]2C=C[C@H](CC(=O)NCc3ccccn3)O[C@@H]2CO)c1	1	-3	·	·	0	-4
COC(=O)[C@@]1(CCS(=O)(=O)c2ccccc2)N=C(c2ccc(OCCCO)cc2)O[C@H]1c1ccccc1	2	27*	·	·	-23	5
COc1ccccc1NC(=O)N[C@@H]1CC[C@H](CC(=O)NCc2ccc(Cl)c(Cl)c2)O[C@H]1CO	0	?	·	·	-2	-3
C[C@H]1CN([C@@H](C)CO)C(=O)c2ccccc2-c2ccccc2CO[C@@H]1CN(C)Cc1ccc(C(F)(F)F)cc1	0	-2	·	·	-18	16*
CC(=O)N1[C@@H]2c3ccc(-c4ccccc4)c(=O)n3C[C@H]1[C@H](CO)[C@H]2C(=O)N1CCN(C)CC1	1	5	·	·	10	-28
CC(C)C#Cc1cnc2c(c1)C(=O)N([C@H](C)CO)C[C@H](C)[C@H](CN(C)C(=O)c1ccc3c(c1)OCO3)O2	-1	?	·	·	5	-1
O=S(=O)(Nc1cccc(-c2cn3c(n2)SCC3)c1)c1ccccc1F	37*	-3	-5	0	-2	-2
O=C(Nc1cc(F)ccc1F)N1C[C@H]2[C@@H](c3ccccc31)[C@H](CO)N2Cc1ccncc1	-1	-3	·	·	9	0
CN(C)CC(=O)N1[C@H](C#N)[C@H](c2ccc(C#CC3CCCCC3)cc2)[C@@H]1CO	2	40*	·	·	3	2

Assay outcomes deposited in PubChem BioAssay by Broad Institute.
